A selection: hits, their analogues and other compounds. The true share with any hit is near 1.9%.
PG9 binder = binds the HIV-1 gp120 antibody PG9. TR-FRET gp120-PG9 antibody binding. inhibition, % at 6.7 µM. 0.43% of 360,000 active; in the data active means inhibition above about 8.5%
MT1-MMP act inh = MT1-MMP (human) activation inhibition | HT1080 RFP-PRO-GFP cells, GFP/RFP ratio fluorescence, overnight; percent of plate control window, DMSO zero | P50281 | GFP/RFP ratio change, % at 20 µM | 0.061% of 360,000 active | AID 651647;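 active means GFP/RFP ratio change of at least 30% with cell ATP level not reduced by more than half and red fluorescence within 50% of control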
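Material: RFP-PRO-GFP reporter HT1080 cells. Dosing: single-point 20 µM compound, 1% DMSO. Controls: DMSO and RFP-L50D-GFP cell wells. Timing: cells overnight before dosing, compound overnight, 37 °C, 5% CO2. Measure: GFP/RFP fluorescence ratio.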
NR2E3 ag-1 = agonists of human NR2E3 nuclear receptor. Q9Y5X4. CHO-S Gal4-NCOR/VP16-NR2E3 two-hybrid, luciferase. inhibition of corepressor binding, % at 3.98 µM. 0.35% of 360,000 active. AID 602229;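 active means inhibition above the mean of all tested compounds plus 3 SD, cut at about 70% in these data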;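 further: 0% = DMSO with NR2E3 transfected cells and 100% = cells lacking NR2E3 construct; higher means lower luciferase signal from less NR2E3 corepressor binding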
NR1D1 modulator = modulators of human Rev-erb alpha DNA binding; activity, % at 10 µM; Rev-erbα–FITC-DNA binding, fluorescence polarization, 90 min; 0.79% of 370,000 active;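 active means activity above about 14%, limit read from the data; passing the limit was not always enough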;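 further: 0% = DMSO wells with 35 nM protein and 100% = DMSO wells with 750 nM protein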
Target sequence (P20393 whole entry, looked up): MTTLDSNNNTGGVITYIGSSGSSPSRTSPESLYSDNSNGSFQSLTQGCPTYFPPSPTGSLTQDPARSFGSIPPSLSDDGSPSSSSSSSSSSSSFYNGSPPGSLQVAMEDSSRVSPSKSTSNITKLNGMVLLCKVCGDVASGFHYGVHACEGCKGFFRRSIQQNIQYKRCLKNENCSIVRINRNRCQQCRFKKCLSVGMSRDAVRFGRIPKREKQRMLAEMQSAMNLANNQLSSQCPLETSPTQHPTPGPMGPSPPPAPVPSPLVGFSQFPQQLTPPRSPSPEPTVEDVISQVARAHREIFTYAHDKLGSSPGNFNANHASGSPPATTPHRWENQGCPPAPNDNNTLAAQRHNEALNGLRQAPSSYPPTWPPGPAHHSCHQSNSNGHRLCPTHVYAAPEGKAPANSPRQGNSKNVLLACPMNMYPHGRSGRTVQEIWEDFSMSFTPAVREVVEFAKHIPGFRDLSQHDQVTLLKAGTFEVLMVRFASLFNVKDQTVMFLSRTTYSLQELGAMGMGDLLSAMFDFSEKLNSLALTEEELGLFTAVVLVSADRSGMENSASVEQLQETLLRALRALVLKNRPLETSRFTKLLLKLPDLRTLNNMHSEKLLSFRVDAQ
SKN-1 inh = C. elegans SKN-1 inhibition; C. elegans VP596 Pgst-4::GFP/RFP ratio, acrylamide-induced, 24 h; inhibition, % at 21.8 µM; 0.49% of 360,000 active;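 active means interference check ratio from 0.5 to 1.5 plus GFP to RFP signal ratio inhibition reaching or exceeding a fixed threshold, cut at about 30% in these data, passing the limit was not always enough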
NR2E3 ag-2 = agonists of human nuclear receptor NR2E3 | Q9Y5X4 | GST-NR2E3/biotin-RetCOR TR-FRET, 1536-well | inhibition of corepressor binding, % at 4.78 µM | 0.12% of 320,000 active | AID 2300;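 active means percent inhibition above the cutoff of mean plus 3 SD of all tested compounds, set per screening campaign, cut at about 20% in these data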;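 further: 0% = DMSO wells and 100% = biotin wells as full block of FRET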
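Test system – NR2E3–RetCOR corepressor complex · Quantity – NR2E3 fusion 1.35 nM · Buffer or medium – Tris pH 7.5 · Incubation – Compound–protein incubation for 5 h at 4 °C · Technique – TR-FRET, Eu(K)-anti-GST donor, streptavidin-D2 acceptor, ex 340, em 617/671 nm · Evaluation – percent inhibition of 671/617 nm emission ratio versus biotin and DMSO controls · Plate – 1536-well format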
NR1D1 mod conf = confirmation of modulators of human Rev-erb alpha DNA binding | shares compounds with NR1D1 modulator | Rev-erb alpha FITC-DNA binding, fluorescence polarization, 90 min | activation, % at 25 µM | 61% of 3,000 active | AID 1259319;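 active means activation at or above a set limit, or at least 3 SD above the negative control mean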;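 further: 0% = 35 nM protein with DMSO and 100% = 750 nM protein high control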
RORg counter = counter-screen for Rev-erb alpha modulators: RORgamma DNA binding; shares compounds with NR1D1 modulator; purified RORgamma protein-FITC-DNA binding, fluorescence polarization; IC50, µM; 8% of 910 active;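 active means Compounds whose fitted half-maximal concentration for disrupting protein-DNA binding is below 10 micromolar; the record names Rev-erb in its text, so the target is in doubt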
The depositor's hits bear a star; i = inactive; . = not tested or not shown.

SMILES	PG9 binder	MT1-MMP act inh	NR2E3 ag-1	NR1D1 modulator	SKN-1 inh	NR2E3 ag-2	NR1D1 mod conf	others
CCN(C(=O)CSc1nc(C)nc2sc(C)c(C)c12)c1ccc(F)cc1	2	2	-10	24*	6	-1	9
Cc1cccc(C)c1NC(=O)C1(C)CSCC(=O)N1CCCN1CCOCC1 (stereo unspecified)	-2	-2	.	4	8	.	.
CCN(CC)C(=O)c1ccc2c(=O)n(Cc3cccc(Br)c3)c(=S)[nH]c2c1	3	.	.	33*	.	0	13
CSC1=C(C#N)C(c2ccccc2C)C(C#N)=C(N)N1 (stereo unspecified)	-3	-1	-5	27*	-19	0	14
CCCCCCCCN1C(=O)[C@@H](CC(=O)NCc2cccs2)C[C@@]2(C(=O)OC)C1=C[C@H](C1CCCC1)O[C@@H]2C	1	.	.	-4	.	.	.
CC(=O)Nc1ccc(S(=O)(=O)N2CCN(Cc3nc4sc(C)c(C)c4c(=O)[nH]3)CC2)cc1	3	1	-12	31*	0	-2	16
O=C(C=Cc1ccccc1)c1c[nH]c2ccccc2c1=O	-1	-7	-13	-1	8	.	.
CCn1c2ccccc2n2c(=O)c(=O)n(CC(=O)Nc3ccc(C(C)C)cc3)nc12	-1	0	8	31*	9	-3	4
C[C@H](CO)N1C[C@H](C)[C@H](CN(C)Cc2cccc(F)c2)Oc2ncc(C3=CCCC3)cc2C1=O	-1	.	.	7	.	.	.
O=C(Nc1nnc(-c2ccccc2F)s1)C1CCN(S(=O)(=O)c2ccc(Cl)cc2)CC1	-2	3	-21	33*	7	-1	7
O=C(c1ccc(Br)o1)N1N=C(c2ccc(Cl)cc2)CC1c1ccco1 (stereo unspecified)	0	-5	-21	24*	20	1	5
COCc1[nH]nc2c1C(c1ccc(C)cc1)N(c1ccc(OC)cc1)C2=O (stereo unspecified)	0	.	.	6	.	.	.
CCOC(=O)[C@](C)(N)Cc1ccc(O)c(O)c1	.	.	.	-4	.	.	.
COc1ccccc1NC(=O)c1ccc(-c2ccc(Br)cc2)o1	2	-7	-14	7	-5	5	.
CCN(CC)C(=O)CSc1nc2cc3c(cc2c(=O)n1Cc1ccc(OC)cc1)OCO3	0	3	-12	31*	4	4	38*	RORg counter=i
CSc1cc(-c2ccc(Cl)cc2)n(Cc2ccccc2)c(=O)c1C#N	-4	.	-6	32*	-4	6	14
N#CCCn1cc(/C=C(\C#N)c2nc3ccccc3s2)c(-c2ccc(F)cc2)n1	-2	.	-32	45*	-20	-2	35*
O=C(OCC(=O)c1c[nH]c2ccccc12)c1cc(Br)ccc1O	2	2	-59	42*	-6	1	41*	RORg counter=>40
Cc1[nH]c2ccccc2c1CC#N	-1	-1	-15	-10	6	1	.
COc1cccc(NC(=O)Nc2c(-c3ccc(C)cc3)nc3ncccn23)c1	.	.	.	0	.	.	.
O=C(COC(=O)c1ccccc1NCc1ccco1)Nc1ccc2c(c1)OCO2	0	-1	-3	5	-4	2	.
CCOC(=O)c1cc(NC(=O)c2ccccc2)c(=O)oc1-c1ccccc1	0	-4	-5	8	-19	3	.
C1COC(NC(C2CC2)C2CC2)=N1	0	3	9	17*	9	1	-7
O=S(=O)(c1ccc(Cl)cc1)N1CCN(c2nc(-c3cccs3)nc3ccccc23)CC1	-2	-12	-5	29*	-3	.	14
CCCN1C(=O)/C(=C\C=C2\N(CC)c3ccccc3C2(C)C)SC1=S	0	-20	2	62*	27	.	2
SMILES	PG9 binder	MT1-MMP act inh	NR2E3 ag-1	NR1D1 modulator	SKN-1 inh	NR2E3 ag-2	NR1D1 mod conf	others
O=C(N[C@H](Cc1ccccc1)C(=O)O)[C@H]1O[C@@H](n2ccc(=O)[nH]c2=O)[C@H](O)[C@@H]1O	-2	.	.	6	.	.	.
Cc1ccc(C#N)c(SCc2cc3c(cc2Cl)OCO3)n1	-4	-3	6	11	-2	5	.
Cc1cccc(CSc2nc3c(cc2C#N)CCC3)c1	0	-3	-29	47*	-2	0	30*
COc1ccc(-c2nnc(NC(=O)Cc3ccccc3)s2)c(OC)c1	5	3	-2	41*	6	5	19*
CCC(Oc1ccccc1)C(=O)Nc1cc(C(F)(F)F)ccc1N1CCOCC1 (stereo unspecified)	0	0	28	16*	-3	9	12
CCCCN(Cc1ccccc1)S(=O)(=O)c1ccc2c(c1)n(C)c(=O)c(=O)n2C	-1	-6	13	45*	-4	1	10
O=c1[nH]c(=O)n(CCc2ccc(F)cc2)c(O)c1C=NCc1ccc2c(c1)OCO2	-2	8	5	21*	-26	1	26*
COc1cc(OC)cc(-c2cc3nc(C)c(CCC(=O)NC(C)CCc4ccco4)c(C)n3n2)c1 (stereo unspecified)	2	-5	7	-6	8	2	.
CCOC(=O)c1c(NC(=O)c2cc3n(n2)C(C(F)(F)F)CC(c2ccccc2)N3)sc(C)c1C (stereo unspecified)	-2	1	-5	36*	-2	2	6
COc1c(O)cccc1[C@@H](O)C1CCN(CCc2ccc(F)cc2)CC1	1	-10	7	19*	5	0	6
COC(=O)C1=C(C)N(CC(C)C)C(=S)NC1c1cccc(OC)c1 (stereo unspecified)	-1	.	.	-4	.	.	.
CSc1nc(-c2ccc(C)cc2)nc(N)c1C#N	2	-1	-5	31*	12	0	8
C=CC[C@]12C[C@@]3(O[C@H](C4CCCCC4)N=C3C[C@H](c3ccc(OC)cc3)[C@H]1C)N(Cc1ccncc1)C2=O	2	.	.	0	.	.	.
